In ChEMBL document CHEMBL1157295, “Polyacylated oligosaccharides from medicinal Mexican morning glory species as antibacterials and inhibitors of multidrug resistance in Staphylococcus aureus” (2006) one finds MIC data, which are given here for 19 molecules.

Values after ≈ are worked out from the molar mass of the structure shown.

Holding throughout (format): functional
Test [1] relates to Staphylococcus aureus. The test can be described thus: Antimicrobial activity against Staphylococcus aureus ATCC 25923 by standard microdilution method. The procedure, abridged: (§1)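 Broth microdilution per NCCLS guidelines, at least in duplicate, in cation-adjusted Mueller-Hinton broth (20 mg/L Ca2+, 10 mg/L Mg2+). Strains were grown first on nutrient agar. Inoculum of 5 × 10^5 cfu was set in 0.9% saline against a McFarland standard. Compounds were dissolved in DMSO and given as 2-fold serial dilutions, final 1–512 µg/mL, with at most 3.125% v/v DMSO. MIC is the lowest concentration showing no visible growth.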
(In broth dilution the organism is exposed to a series of concentrations in liquid medium.)

Test [2] deals with Staphylococcus aureus. The test can be described thus: Antimicrobial activity against epidemic methicillin-resistant Staphylococcus aureus 15 by standard microdilution method. A digest of the protocol: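 Broth microdilution following NCCLS guidelines, at least in duplicate, against EMRSA-15 (mecA) precultured on nutrient agar. Medium was cation-adjusted Mueller-Hinton broth with 20 mg/L Ca2+ and 10 mg/L Mg2+. Inoculum was 5 × 10^5 cfu in 0.9% saline, set against a McFarland standard. Compounds were dissolved in DMSO (final ≤3.125% v/v) and tested at 1–512 µg/mL in 2-fold series. MIC was the lowest concentration with no visible growth.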

Test [3] concerns Staphylococcus aureus. The test can be described thus: Antimicrobial activity against TetK multidrug efflux pump possessing Staphylococcus aureus XU-212 by standard microdilution method. A digest of the protocol: as §1

Broadly, the MIC is the least concentration at which growth counts as inhibited. The low end stands for greater potency, the high end for weaker potency. For `CCn1cc(C(=O)O)c(=O)c2cc(F)c(N3CCNCC3)cc21` [NORFLOXACIN], the minimal inhibitory concentration (MIC) in the test with Staphylococcus aureus [1] is 2 mg/L (≈ 6.26 µM); in the test with Staphylococcus aureus [2], 0.5 mg/L (≈ 1.57 µM); against Staphylococcus aureus [3] it was 16 mg/L (≈ 50.1 µM).
The like results for `C/C=C(\C)C(=O)O[C@H]1[C@H](O)[C@@H](O)[C@H](O[C@@H]2[C@H]3OC(=O)CCCCCCCCC[C@H](CCCCC)O[C@@H]4O[C@H](C)[C@@H](O)[C@H](O)[C@H]4O[C@@H]4O[C@H](CO)[C@@H](OC(=O)[C@H](C)[C@@H](C)O)[C@H](O)[C@H]4O[C@H](O[C@H]2C)[C@@H]3OC(=O)[C@@H](C)CC)O[C@@H]1C` [ORIZABIN IX] were, in that order, > 512 mg/L, 256 mg/L (≈ 228 µM) and > 512 mg/L.
As to `C/C=C(\C)C(=O)O[C@H]1[C@H](O)[C@@H](O)[C@H](O[C@@H]2[C@H]3OC(=O)CCCCCCCCC[C@H](CCCCC)O[C@@H]4O[C@H](C)[C@@H](O)[C@H](O)[C@H]4O[C@@H]4O[C@H](COC(=O)[C@@H](C)[C@H](C)O)[C@@H](O)[C@H](O)[C@H]4O[C@H](O[C@H]2C)[C@@H]3OC(=O)C(C)C)O[C@@H]1C` [ORIZABIN XIII], the minimal inhibitory concentration (MIC) with Staphylococcus aureus [1] is 8 mg/L (≈ 7.22 µM); with Staphylococcus aureus [2] it was 8 mg/L (≈ 7.22 µM); with Staphylococcus aureus [3], 32 mg/L (≈ 28.9 µM).
Turning to `C/C=C(\C)C(=O)O[C@H]1[C@H](O)[C@@H](O)[C@H](O[C@@H]2[C@H]3OC(=O)CCCCCCCCC[C@H](CCCCC)O[C@@H]4O[C@H](C)[C@@H](O)[C@H](O)[C@H]4O[C@@H]4O[C@H](COC(=O)[C@H](C)[C@@H](C)O)[C@@H](O)[C@H](O)[C@H]4O[C@H](O[C@H]2C)[C@@H]3OC(=O)C(C)C)O[C@@H]1C` [ORIZABIN XII], the values for the MIC in the test with Staphylococcus aureus [1], with Staphylococcus aureus [2] and against Staphylococcus aureus [3] were > 512 mg/L, 512 mg/L (≈ 462 µM) and > 512 mg/L, respectively.
For the molecule `C/C=C(\C)C(=O)O[C@H]1[C@H](O)[C@@H](O)[C@H](O[C@@H]2[C@H]3OC(=O)CCCCCCCCC[C@H](CCCCC)O[C@@H]4O[C@H](C)[C@@H](O)[C@H](O)[C@H]4O[C@@H]4O[C@H](COC(=O)[C@@H](C)CC)[C@@H](O)[C@H](O)[C@H]4O[C@H](O[C@H]2C)[C@@H]3OC(=O)[C@H](C)[C@@H](C)O)O[C@@H]1C` [ORIZABIN XIV], the MIC in the test on Staphylococcus aureus [1] was 16 mg/L (≈ 14.3 µM); against Staphylococcus aureus [2], 8 mg/L (≈ 7.13 µM); in the test with Staphylococcus aureus [3] it was 64 mg/L (≈ 57.1 µM).
In the case of `CCCCC[C@H]1CCCCCCCCCC(=O)O[C@@H]2[C@@H](O[C@@H]3O[C@H](C)[C@@H](OC(=O)[C@@H](C)CC)[C@H](O)[C@H]3O)[C@H](C)O[C@@H](O[C@H]3[C@H](O[C@H]4[C@H](O1)O[C@H](C)[C@@H](O)[C@@H]4O)O[C@H](COC(=O)[C@@H](C)CC)[C@@H](O)[C@@H]3O)[C@@H]2OC(=O)[C@@H](C)[C@H](C)O` [ORIZABIN XIX], the MIC came to 128 mg/L (≈ 114 µM) in the test on Staphylococcus aureus [1], 256 mg/L (≈ 228 µM) in the test with Staphylococcus aureus [2] and 512 mg/L (≈ 456 µM) in the test with Staphylococcus aureus [3].
Consider `C/C=C(\C)C(=O)O[C@H]1[C@H](O)[C@@H](O)[C@H](O[C@@H]2[C@H]3OC(=O)CCCCCCCCC[C@H](CCCCC)O[C@@H]4O[C@H](C)[C@@H](O)[C@H](O)[C@H]4O[C@@H]4O[C@H](COC(=O)C(C)C)[C@@H](O)[C@H](O)[C@H]4O[C@H](O[C@H]2C)[C@@H]3OC(=O)[C@@H](C)[C@H](C)O)O[C@@H]1C` [ORIZABIN XI], for which the MIC against Staphylococcus aureus [1] came to 16 mg/L (≈ 14.4 µM); with Staphylococcus aureus [2], 4 mg/L (≈ 3.61 µM); in the test on Staphylococcus aureus [3] it was 32 mg/L (≈ 28.9 µM).
The like results for `CCCCC[C@H]1CCCCCCCCCC(=O)O[C@@H]2[C@@H](O[C@@H]3O[C@H](C)[C@@H](OC(=O)[C@@H](C)CC)[C@H](O)[C@H]3O)[C@H](C)O[C@@H](O[C@H]3[C@H](O[C@H]4[C@H](O1)O[C@H](C)[C@@H](O)[C@@H]4O)O[C@H](COC(=O)[C@@H](C)CC)[C@@H](O)[C@@H]3O)[C@@H]2OC(=O)[C@H](C)[C@@H](C)O` [ORIZABIN XVIII] were, in that order, 32 mg/L (≈ 28.5 µM), 64 mg/L (≈ 57 µM) and 64 mg/L (≈ 57 µM).
Turning to `C/C=C(\C)C(=O)O[C@H]1[C@H](O)[C@@H](O)[C@H](O[C@@H]2[C@H]3OC(=O)CCCCCCCCC[C@H](CCCCC)O[C@@H]4O[C@H](C)[C@@H](O)[C@H](O)[C@H]4O[C@@H]4O[C@H](COC(=O)[C@@H](C)[C@H](C)O)[C@@H](O)[C@H](O)[C@H]4O[C@H](O[C@H]2C)[C@@H]3OC(=O)[C@@H](C)CC)O[C@@H]1C` [ORIZABIN XVII], the MIC came out at 8 mg/L (≈ 7.13 µM) with Staphylococcus aureus [1], 8 mg/L (≈ 7.13 µM) in the test with Staphylococcus aureus [2] and 32 mg/L (≈ 28.5 µM) with Staphylococcus aureus [3].
`C/C=C(\C)C(=O)O[C@H]1[C@H](O)[C@@H](O)[C@H](O[C@@H]2[C@H]3OC(=O)CCCCCCCCC[C@H](CCCCC)O[C@@H]4O[C@H](C)[C@@H](O)[C@H](O)[C@H]4O[C@@H]4O[C@H](COC(=O)[C@H](C)[C@@H](C)O)[C@@H](O)[C@H](O)[C@H]4O[C@H](O[C@H]2C)[C@@H]3OC(=O)[C@@H](C)CC)O[C@@H]1C` [ORIZABIN XVI]: the MIC with Staphylococcus aureus [1] was 8 mg/L (≈ 7.13 µM); against Staphylococcus aureus [2], 8 mg/L (≈ 7.13 µM); against Staphylococcus aureus [3] it was 128 mg/L (≈ 114 µM).
Consider `C/C=C(\C)C(=O)O[C@H]1[C@H](O)[C@@H](O)[C@H](O[C@@H]2[C@H]3OC(=O)CCCCCCCCC[C@H](CCCCC)O[C@@H]4O[C@H](C)[C@@H](O)[C@H](O)[C@H]4O[C@@H]4O[C@H](COC(=O)[C@@H](C)CC)[C@@H](O)[C@H](O)[C@H]4O[C@H](O[C@H]2C)[C@@H]3OC(=O)[C@@H](C)[C@H](C)O)O[C@@H]1C` [ORIZABIN XV], for which the values for the MIC against Staphylococcus aureus [1], in the test with Staphylococcus aureus [2] and against Staphylococcus aureus [3] were 128 mg/L (≈ 114 µM), 16 mg/L (≈ 14.3 µM) and 512 mg/L (≈ 457 µM), respectively.
Turning to `CCCCC[C@H]1CCCCCCCCCC(=O)O[C@@H]2[C@@H](O[C@@H]3O[C@H](C)[C@@H](OC(=O)[C@@H](C)CC)[C@H](O)[C@H]3O)[C@H](C)O[C@@H](O[C@H]3[C@H](O[C@H]4[C@H](O1)O[C@H](C)[C@@H](O)[C@@H]4O)O[C@H](COC(=O)[C@@H](C)[C@H](C)O)[C@@H](O)[C@@H]3O)[C@@H]2OC(=O)[C@@H](C)CC` [ORIZABIN XXI], the MIC against Staphylococcus aureus [1] turned out to be 8 mg/L (≈ 7.12 µM); in the test on Staphylococcus aureus [2] it was 16 mg/L (≈ 14.2 µM); against Staphylococcus aureus [3], 64 mg/L (≈ 57 µM).
Consider `CCCCC[C@H]1CCCCCCCCCC(=O)O[C@@H]2[C@@H](O[C@@H]3O[C@H](C)[C@@H](OC(=O)[C@@H](C)CC)[C@H](O)[C@H]3O)[C@H](C)O[C@@H](O[C@H]3[C@H](O[C@H]4[C@H](O1)O[C@H](C)[C@@H](O)[C@@H]4O)O[C@H](COC(=O)[C@H](C)[C@@H](C)O)[C@@H](O)[C@@H]3O)[C@@H]2OC(=O)[C@@H](C)CC` [ORIZABIN XX], for which the MIC in the test on Staphylococcus aureus [1] was 64 mg/L (≈ 57 µM); against Staphylococcus aureus [2], 32 mg/L (≈ 28.5 µM); against Staphylococcus aureus [3], > 512 mg/L.
The like results for `C/C=C(\C)C(=O)O[C@H]1[C@H](O)[C@@H](O)[C@H](O[C@@H]2[C@H]3OC(=O)CCCCCCCCC[C@H](CCCCC)O[C@@H]4O[C@H](C)[C@@H](O)[C@H](O)[C@H]4O[C@@H]4O[C@H](COC(=O)C(C)C)[C@@H](O)[C@H](O)[C@H]4O[C@H](O[C@H]2C)[C@@H]3OC(=O)[C@H](C)[C@@H](C)O)O[C@@H]1C` [ORIZABIN X] were, in that order, 16 mg/L (≈ 14.4 µM), 4 mg/L (≈ 3.61 µM) and 32 mg/L (≈ 28.9 µM).
Regarding `CCCCC[C@H]1CCCCCCCCCC(=O)O[C@@H]2[C@@H](O[C@@H]3O[C@H](C)[C@@H](O)[C@H](O)[C@H]3O)[C@H](C)O[C@@H](O[C@H]3[C@H](O[C@H]4[C@H](O1)O[C@H](C)[C@@H](O)[C@@H]4O)O[C@H](CO)[C@@H](O)[C@@H]3O)[C@@H]2OC(=O)[C@@H](C)CC` [SCAMMONIN II], the MIC in the test on Staphylococcus aureus [1] turned out to be 256 mg/L (≈ 273 µM); with Staphylococcus aureus [2], 128 mg/L (≈ 136 µM); against Staphylococcus aureus [3] it was 512 mg/L (≈ 545 µM).
With `C/C=C(\C)C(=O)O[C@H]1[C@H](O)[C@@H](O)[C@H](O[C@@H]2[C@H]3OC(=O)CCCCCCCCC[C@H](CCCCC)O[C@@H]4O[C@H](C)[C@@H](O)[C@H](O)[C@H]4O[C@@H]4O[C@H](CO)[C@@H](O)[C@H](O)[C@H]4O[C@H](O[C@H]2C)[C@@H]3OC(=O)[C@@H](C)CC)O[C@@H]1C` [SCAMMONIN I], the minimal inhibitory concentration (MIC) with Staphylococcus aureus [1] is 32 mg/L (≈ 31.3 µM); in the test on Staphylococcus aureus [2] it was 32 mg/L (≈ 31.3 µM); with Staphylococcus aureus [3] it was 128 mg/L (≈ 125 µM).
`CN(C)[C@@H]1C(O)=C(C(N)=O)C(=O)[C@@]2(O)C(O)=C3C(=O)c4c(O)cccc4[C@@](C)(O)[C@H]3C[C@@H]12` [TETRACYCLINE]: the MIC with Staphylococcus aureus [1] is 0.08 mg/L (≈ 0.18 µM); in the test on Staphylococcus aureus [2], 0.15 mg/L (≈ 0.338 µM); with Staphylococcus aureus [3] it was 64 mg/L (≈ 144 µM).
`CCCCC[C@H]1CCCCCCCCCC(=O)O[C@H]2[C@H](O[C@H]3[C@H](O[C@H]4[C@H](O1)O[C@H](C)[C@H](O)[C@@H]4O)O[C@H](CO)[C@@H](O)[C@@H]3O)O[C@H](C)[C@@H](O)[C@@H]2O` [TRICOLORIN F]: the minimum inhibitory concentration (MIC) with Staphylococcus aureus [1], in the test with Staphylococcus aureus [2] and against Staphylococcus aureus [3] was > 512 mg/L each time.
For the molecule `CCCCC[C@H](CCCCCCCCCC(=O)OC[C@H]1O[C@H]2O[C@H]3[C@H](O[C@@H](CCCCC)CCCCCCCCCC(=O)O[C@H]4[C@H](O[C@@H]2[C@@H](O)[C@@H]1O)O[C@H](C)[C@@H](O)[C@@H]4O)O[C@H](C)[C@H](O)[C@@H]3O)O[C@@H]1O[C@H](C)[C@H](O)[C@H](O)[C@H]1O[C@@H]1O[C@H](CO)[C@@H](O)[C@H](O)[C@H]1O[C@@H]1O[C@H](C)[C@@H](O)[C@H](O)[C@H]1O` [TRICOLORIN J], the MIC against Staphylococcus aureus [1], against Staphylococcus aureus [2] and in the test on Staphylococcus aureus [3] was > 256 mg/L in each case.
